{
  "source": "ChEMBL document CHEMBL4825680",
  "about": "“Structure-based discovery of potent and selective small-molecule inhibitors targeting signal transducer and activator of transcription 3 (STAT3)” (Eur J Med Chem, 2021)",
  "key": {"[1]": {"target": "T1, Signal transducer and activator of transcription 3 (Homo sapiens, UniProt P40763)", "T1 sequence (P40763 whole entry)": "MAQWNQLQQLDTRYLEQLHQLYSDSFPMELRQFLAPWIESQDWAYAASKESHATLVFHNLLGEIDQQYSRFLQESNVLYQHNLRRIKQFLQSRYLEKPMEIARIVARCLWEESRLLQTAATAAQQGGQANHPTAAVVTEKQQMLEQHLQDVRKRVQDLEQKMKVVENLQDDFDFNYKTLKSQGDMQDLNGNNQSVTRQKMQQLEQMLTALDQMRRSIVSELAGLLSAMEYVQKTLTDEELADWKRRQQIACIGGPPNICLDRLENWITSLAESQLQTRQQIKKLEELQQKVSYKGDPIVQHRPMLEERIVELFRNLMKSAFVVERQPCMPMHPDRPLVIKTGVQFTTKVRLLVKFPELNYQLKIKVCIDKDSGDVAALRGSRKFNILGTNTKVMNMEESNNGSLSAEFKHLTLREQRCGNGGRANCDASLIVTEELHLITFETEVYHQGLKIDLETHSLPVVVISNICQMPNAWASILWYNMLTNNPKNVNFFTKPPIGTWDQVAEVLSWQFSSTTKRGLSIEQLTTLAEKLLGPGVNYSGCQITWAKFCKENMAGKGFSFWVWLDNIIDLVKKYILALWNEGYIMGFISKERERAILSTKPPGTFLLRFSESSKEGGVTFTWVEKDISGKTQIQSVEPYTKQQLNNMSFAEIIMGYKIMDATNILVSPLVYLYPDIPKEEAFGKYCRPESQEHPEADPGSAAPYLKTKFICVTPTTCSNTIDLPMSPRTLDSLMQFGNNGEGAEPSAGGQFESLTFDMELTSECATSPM", "assay": "Inhibition of STAT3 phosphorylation at Tyr705 residue in human MDA231-LM2-4175 cells after 3 hrs by Western blotting analysis", "format": "cell-based", "settings": "dose 0.3-3 µM"}, "[2]": {"target": "T1, Signal transducer and activator of transcription 3", "assay": "Inhibition of STAT3 phosphorylation at Ser727 residue in human MDA-MB-231-4175 cells at 3 uM after 3 hrs by Western blotting analysis", "format": "cell-based", "settings": "MDA231-LM2-4175"}, "[3]": {"target": "T2, Signal transducer and activator of transcription 1-alpha/beta (Homo sapiens) (UniProt P42224)", "T2 sequence (whole entry)": "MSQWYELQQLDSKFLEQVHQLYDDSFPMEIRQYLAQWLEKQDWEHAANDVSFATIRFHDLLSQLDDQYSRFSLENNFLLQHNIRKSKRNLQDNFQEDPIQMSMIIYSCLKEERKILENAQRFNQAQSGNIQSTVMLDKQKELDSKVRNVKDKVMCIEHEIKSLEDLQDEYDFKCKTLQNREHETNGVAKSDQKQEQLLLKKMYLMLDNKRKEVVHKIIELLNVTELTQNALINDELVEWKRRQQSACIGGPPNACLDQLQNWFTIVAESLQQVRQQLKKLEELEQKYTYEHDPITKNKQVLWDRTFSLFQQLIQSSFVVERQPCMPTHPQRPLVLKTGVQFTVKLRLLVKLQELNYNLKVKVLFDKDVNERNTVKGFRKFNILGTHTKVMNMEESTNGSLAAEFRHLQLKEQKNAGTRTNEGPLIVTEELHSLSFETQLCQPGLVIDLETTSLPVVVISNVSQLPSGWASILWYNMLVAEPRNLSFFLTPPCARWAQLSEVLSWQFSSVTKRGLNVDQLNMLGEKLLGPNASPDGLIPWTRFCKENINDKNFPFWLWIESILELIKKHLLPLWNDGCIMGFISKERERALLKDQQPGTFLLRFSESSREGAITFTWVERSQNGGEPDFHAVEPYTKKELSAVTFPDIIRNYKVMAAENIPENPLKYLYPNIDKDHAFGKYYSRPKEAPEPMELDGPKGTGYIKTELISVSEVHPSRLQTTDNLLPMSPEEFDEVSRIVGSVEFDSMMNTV", "assay": "Inhibition of STAT1 phosphorylation at Y701 residue in human MDA-MB-231 cells at 0.3 to 3 uM after 3 hrs by Western blotting analysis", "format": "cell-based", "settings": "dose 0.3-3 µM"}, "[4]": {"target": "T2, Signal transducer and activator of transcription 1-alpha/beta (Homo sapiens)", "assay": "Inhibition of STAT1 phosphorylation at Y701 residue in human HCC70 cells at 0.3 to 3 uM after 3 hrs by Western blotting analysis", "format": "cell-based", "settings": "dose 0.3-3 µM"}, "HCC70 [5]": {"test_system": "HCC70", "assay": "Effect on total STAT5 level in human HCC70 cells at 0.3 to 3 uM after 3 hrs by Western blotting analysis", "format": "functional, cell-based", "settings": "dose 0.3-3 µM", "in_short": "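Breast cancer cells were treated with vehicle (0.1% DMSO) or compound, then lysed in RIPA with PMSF and phosphatase inhibitors. 20–50 μg protein was run on 8 or 12% SDS-PAGE, blotted to PVDF, blocked in 5% BSA, probed with primary antibodies overnight at 4 °C, then HRP secondaries, with ECL detection.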"}, "[6]": {"target": "T1, Signal transducer and activator of transcription 3", "assay": "Inhibition of STAT3 DNA binding in human MDA-MB-468 cells at 0.3 to 1 uM after 3 hrs by EMSA analysis", "format": "cell-based", "settings": "dose 0.3-1 µM", "in_short": "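Cells exposed to vehicle or compound for 3 h. Nuclear extracts prepared and BCA-quantified. Nuclear protein (8–10 µg) incubated with biotinylated STAT3 or STAT5 probe, resolved on 6% native polyacrylamide gel, transferred to nylon membrane and detected with a gel-shift kit.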"}, "MDA-MB-231 [7]": {"test_system": "MDA-MB-231", "assay": "Inhibition of colony formation in human MDA-MB-231 cells at 0.3 uM after 10 to 15 days by crystal violet staining based assay", "format": "functional, cell-based", "settings": "time 10-15 day", "in_short": "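Cells seeded at 0.5×10^3–1×10^3 per well; compound added the next day. Medium and compound renewed every 2–3 days. After about 10–15 days, colonies fixed with 4% paraformaldehyde, stained with crystal violet, scanned and quantified by image analysis. Triplicate.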"}, "MDA-MB-231 [8]": {"test_system": "MDA-MB-231", "assay": "Antiproliferative activity against STAT3 knocked down human MDA-MB-231 cells assessed as reduction in cell viability", "format": "functional, cell-based", "in_short": "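MDA-MB-231 cells at 60–70% confluence were transfected with STAT3 siRNA or negative-control siRNA using DharmaFECT. Viability was then read by CCK-8.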"}, "MDA-MB-231 [9]": {"test_system": "MDA-MB-231", "assay": "Induction of apoptosis in human MDA-MB-231 cells assessed as late apoptotic cells at 1 uM after 48 hrs by Annexin-V-FITC/propidium iodide staining based flow cytometric analysis (Rvb =3.05%)", "format": "functional"}, "MDA-MB-468": {"test_system": "MDA-MB-468", "assay": "Induction of apoptosis in human MDA-MB-468 cells assessed as early apoptotic cells at 3 uM after 48 hrs by Annexin-V-FITC/propidium iodide staining based flow cytometric analysis (reference value: 2.66%)", "format": "functional"}, "HCC70 [10]": {"test_system": "HCC70", "assay": "Inhibition of cell migration in human HCC70 cells incubated for 12 to 96 hrs by wound healing assay", "format": "functional, cell-based", "settings": "dose 0.3-3 µM, time 12-96 hrs", "in_short": "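Confluent monolayer (0.8–1.2×10^6 cells/well) scratched with a pipette tip, then treated with 0–3 µM compound until vehicle cells filled the gap. Imaged by microscope after about 12–96 h. Triplicate.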"}, "MDA-MB-231 [11]": {"test_system": "MDA-MB-231", "assay": "Inhibition of cell invasion in human MDA-MB-231 cells incubated for 12 hrs by crystal violet staining based transwell assay", "format": "functional", "settings": "dose 1-3 µM", "in_short": "(§1)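 Cells seeded at 1.5×10^4–3×10^4 per well in the upper chamber of 8.0 µm pore Transwell inserts and treated with graded compound for 12 h. Non-invading cells removed with cotton. Invaded cells fixed in 4% paraformaldehyde, stained with crystal violet, photographed and counted. Triplicate.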"}, "HCC70 [12]": {"test_system": "HCC70", "assay": "Inhibition of cell invasion in human HCC70 cells incubated for 12 hrs by crystal violet staining based transwell assay", "format": "functional", "settings": "dose 1-3 µM", "in_short": "as §1"}, "MDA231-LM2-4175": {"test_system": "MDA231-LM2-4175", "assay": "Antitumor activity against iv dosed human MDA231-LM2-4175 cells xenografted in mouse assessed as tumor growth inhibition administered once daily for 20 days", "format": "functional, organism-based", "settings": "dose 5-15 mg/kg, time 20.0 day"}, "[13]": {"assay": "Toxicity in mouse xenografted with human MDA-MB-231-4175 cells assessed as body weight loss at 5 to 15 mg/kg, […] once daily for 20 days", "format": "organism-based", "settings": "in vivo, iv, dose 5-15 mg/kg, time 20 day", "in_short": "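Female NOD-SCID mice aged 4–5 weeks, given 2×10^6–3×10^6 MDA-MB-231-4175 cells subcutaneously in the flank. At about 100 mm³ tumour volume, randomised n=6/group to vehicle (PBS with 15% Cremophor EL) or 5 or 15 mg/kg intraperitoneally daily for 20 days. Body weight tracked during treatment.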"}, "Breast cancer cell line": {"test_system": "Breast cancer cell line", "assay": "Antitumor activity against patient-derived breast cancer cells xenografted in NOD/SCID mouse assessed as reduction in Ki67 expression at 5 to 15 mg/kg, iv administered once daily for 20 days by immunohistochemical analysis", "format": "functional, organism-based", "settings": "Homo sapiens, dose 5-15 mg/kg, time 20.0 day"}, "[14]": {"assay": "Toxicity in NOD/SCID mouse xenografted with patient-derived breast cancer cells assessed as morphological change in kidney at 5 to 15 mg/kg, […] once daily for 20 days by HE staining based assay", "format": "organism-based", "settings": "in vivo, iv, dose 5-15 mg/kg, time 20 day", "in_short": "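Female NOD-SCID mice implanted subcutaneously in the flank with about 2 mm³ TNBC PDX fragments. At about 100 mm³ tumour volume, randomised n=6/group: vehicle (PBS with 15% Cremophor EL), 5 or 15 mg/kg intraperitoneally daily. Killed at day 20; heart, liver, spleen, lung and kidney collected for morphological examination.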"}},
  "note": "The source made the active and inactive calls. No cut-off for these calls is given here.",
  "data": [
    {"smiles": "O=C(Cc1c(-c2ccccc2)nc2ccccn12)Nc1ccc2c(c1)S(=O)(=O)C=C2", "values": [
      {"measurement": "inhibition", "setting": "[1]", "result": "Dose-Dependent Effect"},
      {"measurement": "inhibition", "setting": "[2]", "result": "Active"},
      {"measurement": "inhibition", "setting": "[3]", "result": "inactive"},
      {"measurement": "inhibition", "setting": "[4]", "result": "inactive"},
      {"measurement": "Activity", "setting": "HCC70 [5]", "result": "inactive"},
      {"measurement": "inhibition", "setting": "[6]", "result": "Active"},
      {"measurement": "inhibition", "setting": "MDA-MB-231 [7]", "result": "Active"},
      {"measurement": "Activity", "setting": "MDA-MB-231 [8]", "result": "inactive"},
      {"measurement": "Activity", "setting": "MDA-MB-231 [9]", "result": 7.54, "unit": "%"},
      {"measurement": "Activity", "setting": "MDA-MB-468", "result": 32.3, "unit": "%"},
      {"measurement": "inhibition", "setting": "HCC70 [10]", "result": "Dose-Dependent Effect"},
      {"measurement": "inhibition", "setting": "MDA-MB-231 [11]", "result": "Dose-Dependent Effect"},
      {"measurement": "inhibition", "setting": "HCC70 [12]", "result": "Dose-Dependent Effect"},
      {"measurement": "Activity", "setting": "MDA231-LM2-4175", "result": "Dose-Dependent Effect"},
      {"measurement": "Activity", "setting": "[13]", "result": "Non-Toxic"},
      {"measurement": "Activity", "setting": "Breast cancer cell line", "result": "Active"},
      {"measurement": "Activity", "setting": "[14]", "result": "Non-Toxic"}
    ]}
  ]
}
